PubChem BioAssay AID492985 (Sanford-Burnham Center for Chemical Genomics, 2010)

Each compound was assayed against Apelin receptor (Homo sapiens) (UniProt P35414) (assay: APJ receptor agonists, beta-arrestin recruitment, SAR follow-up, cell-based, CHO-K1 AGTRL-1, PathHunter luminescence, set 3 (AID 492985)).
Procedure, shortened: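 Test system: CHO-K1 AGTRL-1 (APJ) PathHunter β-arrestin cell line / Schedule: compound exposure 90 min at 25 °C, detection reagent 60 min / Technique: luminescence from β-gal fragment complementation upon β-arrestin recruitment / Benchmarks: apelin-13 positive control, 30 nM in dispensed solution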

Chain of Apelin receptor (Homo sapiens) (P35414 whole entry, looked up, the tested form may be a part): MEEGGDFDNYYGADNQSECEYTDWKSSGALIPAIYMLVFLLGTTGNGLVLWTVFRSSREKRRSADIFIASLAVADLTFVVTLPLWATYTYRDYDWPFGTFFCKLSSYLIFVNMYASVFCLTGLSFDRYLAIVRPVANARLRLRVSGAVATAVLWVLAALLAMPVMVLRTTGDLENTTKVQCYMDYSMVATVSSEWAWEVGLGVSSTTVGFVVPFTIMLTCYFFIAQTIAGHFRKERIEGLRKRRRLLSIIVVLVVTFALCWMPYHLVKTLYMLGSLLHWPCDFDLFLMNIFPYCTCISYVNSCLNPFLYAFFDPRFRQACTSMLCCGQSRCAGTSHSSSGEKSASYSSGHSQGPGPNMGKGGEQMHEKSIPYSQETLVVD

EC50 | Compound
5.56 µM | CC1=CC(=O)C(C(C)C)=C/C1=N/OS(=O)(=O)c1ccc(C(C)C)cc1
3.52 µM | CC1=CC(=O)C(C(C)C)=C/C1=N/OS(=O)(=O)c1ccc(C#N)cc1
7.15 µM | CC1=CC(=O)C(C(C)C)=C/C1=N/OS(=O)(=O)c1ccc(F)cc1
